Consider five molecules from ChEMBL document CHEMBL1154914, “Orally bioavailable anti-HBV dinucleotide acyloxyalkyl prodrugs” (Bioorg Med Chem Lett, 2010).

Series [1] is described as follows: Cytotoxicity against MDBK cells after 24 hrs by MTT assay. The series is classed as cell-based, Bos taurus. To be noted: cattle. (Formazan colour is commonly taken as a measure of viable cells.)
A short description of series [2]: Cytotoxicity against african green monkey Vero cells after 24 hrs by MTT assay. The series is classed as cell-based. Conditions: chlorocebus sabaeus.
A short description of series [3]: Cytotoxicity against human HFF cells after 24 hrs by MTT assay. In kind it is cell-based.
A short description of series [4]: Half life in simulated gastric fluid after 1 hr by reverse phase HPLC. In kind it is physicochemical. The procedure, abridged:
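Prodrug stock of 2 mg/200 μL DMSO, diluted 1:20 in USP simulated gastric fluid and held at 37 °C for 1 h. Timed aliquots were quenched with methanol, brought to pH 6.0 with NH4OAc/NaOH, centrifuged and concentrated. Read by reversed-phase C18 HPLC using a 30 min gradient from 0.1 M NH4OAc to 80:20 CH3CN:NH4OAc at 1 mL/min.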

Series [5] relates to Hepatitis B virus. Description: Antiviral activity against HBV infected in mouse assessed as liver HBV DNA level at 300-400 mg/kg, po QD for 14 days by Southern blotting. The series is classed as functional, organism-based. The procedure, abridged: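 HBV transgenic mice, pre-biopsied for liver HBV DNA and block-randomized (8/group). Dosed 300 to 400 mg/kg by oral gavage once daily for 14 days in 0.05 M citric acid pH 2.4 (0.1 mL per 20 g). Liver Southern blot with a 32P HBV genomic probe, hybridized overnight at 60°C and read by phosphorimaging. Viral DNA was ratioed to the transgene band (1.3 copies/cell). ADV was the positive control.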

In series [6] the test system is Hepatitis B virus. Description: Antiviral activity against wild type HBV infected in HepG2.2.15 cells assessed as nucleic acid and protein levels dosed daily for 9 days and measured 24 hrs after last treatment by Southern blot hybridization. Conditions: for EC50: Hepatitis B virus, HepG2 2.2.15. The series is classed as functional, organism-based, HepG2 2.2.15.
In series [7] the test system is Hepatitis B virus. Description: Antiviral activity against 3TC-resistant HBV with polymerase L180M mutation infected in HepG2.2.15 cells assessed as nucleic acid and protein levels dosed daily for 9 days and measured 24 hrs after last treatment by Southern blot hybridization. Conditions: for EC50: Hepatitis B virus, HepG2 2.2.15. The series is classed as functional, organism-based, HepG2 2.2.15.

Series [8] has as its system Hepatitis B virus. Description: Antiviral activity against 3TC-resistant HBV with polymerase M204V mutation infected in HepG2.2.15 cells assessed as nucleic acid and protein levels dosed daily for 9 days and measured 24 hrs after last treatment by Southern blot hybridization. The series is classed as functional, organism-based, HepG2 2.2.15. To be noted: for EC50: Hepatitis B virus, HepG2 2.2.15.

The test system of series [9] is Hepatitis B virus. Kind of series: Antiviral activity against 3TC-resistant HBV with polymerase M204I mutation infected in HepG2.2.15 cells assessed as nucleic acid and protein levels dosed daily for 9 days and measured 24 hrs after last treatment by Southern blot hybridization. Conditions: for EC50: Hepatitis B virus, HepG2 2.2.15. In kind it is functional, organism-based, HepG2 2.2.15.

Series [10] relates to Hepatitis B virus. Kind of series: Antiviral activity against 3TC-resistant HBV with polymerase LMMV mutation infected in HepG2.2.15 cells assessed as nucleic acid and protein levels dosed daily for 9 days and measured 24 hrs after last treatment by Southern blot hybridization. In kind it is functional, organism-based, HepG2 2.2.15. Conditions: for EC50: Hepatitis B virus, HepG2 2.2.15.

For series [11], the system named is Hepatitis B virus. Description: Antiviral activity against ADV-resistant HBV N236T mutation infected in HepG2.2.15 cells assessed as nucleic acid and protein levels dosed daily for 9 days and measured 24 hrs after last treatment by Southern blot hybridization. The series is classed as functional, organism-based, HepG2 2.2.15. To be noted: for EC50: Hepatitis B virus, HepG2 2.2.15.

For series [12], the system named is Mus musculus. Kind of series: Toxicity against HBV infected mouse at 300-400 mg/kg, po QD for 14 days. The series is classed as organism-based. To be noted: in vivo, 336 h.
In series [13] the test system is Hepatitis B virus. Description: Antiviral activity against HBV infected in mouse assessed as reduction in liver HBV DNA level dosed po QD for 14 days by Southern blotting. In kind it is functional, organism-based. The procedure, abridged: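 HBV transgenic mice, pre-biopsied for liver HBV DNA and block-randomized (8/group). Gavaged at 1, 5, 10 or 100 mg/kg once daily for 14 days in 0.05 M citric acid pH 2.4, against placebo and an ADV control. Liver taken after the last dose. HBV DNA by Southern blot with a 32P genomic probe and phosphorimaging, normalized to the transgene band (1.3 copies/cell).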

Series [14] in a line: Half life in simulated intestinal fluid after 1 hr by reverse phase HPLC. In kind it is physicochemical. The procedure, abridged:
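Prodrug stock (2 mg per 200 μL DMSO) diluted 1:20 into simulated intestinal fluid and held at 37 °C for 1 h. Aliquots at selected times were quenched with methanol, brought to pH 6.0 with NH4OAc/NaOH, centrifuged, concentrated and redissolved in 0.1 M NH4OAc. Analysed by reversed-phase C18 HPLC with photodiode-array detection, 0.1 M NH4OAc to 80:20 CH3CN:NH4OAc gradient over 30 min.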

SMILES strings stand for the structures. Activity calls are given as the source filed them. The rule behind the calls is not given here.

By CC50 is commonly meant the concentration that lowers cell viability or growth by half. In general, half-life refers to how long it takes for the measured level to halve. Take `CO[C@@H]1[C@H](OP(=O)(OC[C@H]2O[C@@H](n3cnc4c(N)ncnc43)C[C@@H]2O)SCOC(=O)C(C)(C)C)[C@@H](CO)O[C@H]1n1ccc(=O)[nH]c1=O` (stereo partly drawn): the CC50 at 24 h in [1], in [2] and in series [3] was greater than 1000 µM each time. Also, the half-life in series [4] is greater than 1 h. Also, the outcome in series [5] was Active.

As a reminder, the EC90 is the point of the concentration-response curve where the effect stands at 90%. As a reminder, the EC50 is the concentration that produces a half-maximal response. For the molecule `CC(C)(C)C(=O)OCOP(=O)(COCCn1cnc2c(N)ncnc21)OCOC(=O)C(C)(C)C` [ADEFOVIR DIPIVOXIL], the concentration for an effect of 90% (EC90) in series [6] was found to be 7 µM; in series [7], 8.2 µM; in series [8], 7.2 µM; in series [9], 8 µM; in series [10] it was 8.3 µM; in series [11] it was 29 µM. Further, the EC50 in series [6] is 1.5 µM; in series [7], 2.1 µM; in series [8] it was 1.8 µM; in series [9], 2 µM; in series [10], 2.2 µM; in series [11], 7.5 µM.

On to `CO[C@@H]1[C@H](OP(=O)(OC[C@H]2O[C@@H](n3cnc4c(N)ncnc43)C[C@@H]2O)SCOC(=O)OC(C)C)[C@@H](CO)O[C@H]1n1ccc(=O)[nH]c1=O` (stereo partly drawn) [INARIGIVIR SOPROXIL], for which the CC50 at 24 h in series [1], in series [2] and in series [3] was greater than 1000 µM in each case. The EC90 in [6] amounted to 8.5 µM; in series [7], 8.6 µM; in [8], 8.3 µM; in series [9], 9.2 µM; in series [10], 9.3 µM; in series [11] it was 8.7 µM. The EC50 worked out at 2.5 µM in [6]; 2.1 µM in [7]; 2.4 µM in [8]; 3 µM in series [9]; 3.1 µM in [10]; 2.8 µM in series [11]. The molecule further returned a half-life in series [4] greater than 1 h. Besides, the result in [5] was Active. Moreover, the Activity result is “Non-toxic” in series [12] and “Dose-dependent effect” in series [13].

For the molecule `CO[C@@H]1[C@H](OP(=O)(S)OC[C@H]2O[C@@H](n3cnc4c(N)ncnc43)C[C@@H]2O)[C@@H](CO)O[C@H]1n1ccc(=O)[nH]c1=O` (stereo partly drawn) [INARIGIVIR], the CC50 at 24 h in series [1], in [2] and in [3] was greater than 1000 µM each time. In addition, the half-life in [4] was less than 0.25 h; in series [14], 1 h.

In the case of `Nc1ccn([C@@H]2CS[C@H](CO)O2)c(=O)n1` [LAMIVUDINE], the EC90 in series [6] is 0.7 µM; in [7] it was 20 µM; in [8], greater than 100 µM; in series [9], greater than 100 µM; in series [10], greater than 100 µM; in [11], 0.8 µM. Besides, the EC50 in series [6] is 0.2 µM; in series [7], 5.3 µM; in [8], greater than 100 µM; in series [9], greater than 100 µM; in series [10] it was greater than 100 µM; in series [11], 0.2 µM.
